Measurements as given in article PMC9638899 (Nucleic Acids Research, 2022).
Where “and” joins values, the source holds several entries; their conditions need not be identical. Equal values may be shown once.

Columns and labels:
Sis0455 [1] = experiment: ITC binding of cA4 to Sis0455 wild type; design: species or system Sulfolobus islandicus
Sis0455-S11G = experiment: ITC binding of cA4 to Sis0455-S11G; design: species or system Sulfolobus islandicus
Sis0455-K106G [2] = experiment: ITC binding of cA4 to Sis0455-K106G; design: species or system Sulfolobus islandicus; conditions: 25°C, K106G mutant
Summary of the method: (§1)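 His-tagged Sis0455 mutants (site-directed) were expressed in E. coli BL21 pRARE and purified. Protein and cA4 were dialysed into 50 mM HEPES pH 8.0, 300 mM KCl. cA4 (~50 or 100 μM, syringe) was titrated into protein (~5 or 10 μM) at 25°C: one 0.4 μl injection, then 19 × 2 μl, 150 s apart, 750 rpm. cA4-into-buffer controls were run. Normalised heats were fitted to a single-site model.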

Sis0455-R105G [3] = experiment: ITC binding of cA4 to Sis0455-R105G; design: species or system Sulfolobus islandicus; conditions: 25°C, R105G mutant
Summary of the method: as §1

Sis0455 D75G = experiment: ITC binding of cA4 to Sis0455 D75G; design: species or system Sulfolobus islandicus; conditions: 25°C, D75G mutant
Summary of the method: as §1

Sis0455 T10G [4] = experiment: ITC binding of cA4 to Sis0455 T10G; design: species or system Sulfolobus islandicus; conditions: 25°C, T10G mutant
Summary of the method: as §1

Sis0455 E17G/T37G = experiment: ITC binding of cA4 to Sis0455 E17G/T37G; design: species or system Sulfolobus islandicus; conditions: 25°C, E17G/T37G mutant
Summary of the method: as §1

Sis0455 N138G [5] = experiment: ITC binding of cA4 to Sis0455 N138G; design: species or system Sulfolobus islandicus; conditions: 25°C, N138G mutant
Summary of the method: as §1

Sis0455 E41G/R134G = experiment: ITC binding of cA4 to Sis0455 E41G/R134G; design: species or system Sulfolobus islandicus; conditions: 25°C, E41G/R134G mutant
Summary of the method: as §1

Sis0455 Q130G/Y133G [6] = experiment: ITC binding of cA4 to Sis0455 Q130G/Y133G; design: species or system Sulfolobus islandicus; conditions: 25°C, Q130G/Y133G mutant
Summary of the method: as §1

Sis0811 [7] = experiment: Binding of cA4 to Sis0811; design: species or system Sulfolobus islandicus; conditions: Sis0811 versus SisCsx1
SisCsx1 [8] = experiment: Binding of cA4 to SisCsx1; design: species or system Sulfolobus islandicus; conditions: SisCsx1 versus Sis0455
Sis0455 [9] = experiment: cA4 cleavage activity assay and time course, LC ESI-MS, Sis0455; assay type: biochemical, Sulfolobus islandicus; conditions: time course, 40 μM cA4, 2 μM enzyme, 70°C
Sis0811 [10] = experiment: cA4 cleavage time course, LC ESI-MS, Sis0811; assay type: biochemical, Sulfolobus islandicus; conditions: 70°C
Sis0455-K106G [11] = experiment: cA4 cleavage activity assay, LC ESI-MS, Sis0455-K106G; assay type: biochemical, Sulfolobus islandicus; conditions: 40 μM cA4, 2 μM enzyme, 70°C, one hour
Summary of the method: (§2)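 Each 50 μl reaction held 40 μM cA4 and 2 μM His-tagged Sis0455 variant (E. coli-expressed) in 20 mM Tris pH 8.0, 100 mM NaCl, 1 mM EDTA, for 1 h at 70°C. A no-enzyme control was included. Reactions were stopped at 4°C, phenol-extracted, dried and taken up in 8.6 mM TEA pH 8.3. Products were separated on C18 reverse-phase UPLC (TEA/acetonitrile gradient, 30°C) and read by negative-ion ESI-MS. Runs were at least duplicates.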

Sis0455-R105G [12] = experiment: cA4 cleavage activity assay, LC ESI-MS, Sis0455-R105G; assay type: biochemical, Sulfolobus islandicus; conditions: 40 μM cA4, 2 μM enzyme, 70°C, one hour
Summary of the method: as §2

Sis0455 T10G [13] = experiment: cA4 cleavage activity assay, LC ESI-MS, Sis0455 T10 glycine substitution; assay type: biochemical, Sulfolobus islandicus; conditions: 40 μM cA4, 2 μM enzyme, 70°C, one hour, T10 substituted by glycine
Summary of the method: as §2

[14] = test system: Sis0455 E17/E37 glycine substitution; experiment: cA4 cleavage activity assay, LC ESI-MS, Sis0455 E17/E37 glycine substitution; assay type: biochemical, Sulfolobus islandicus; conditions: 40 μM cA4, 2 μM enzyme, 70°C, one hour, E17/E37 substituted by glycine
Summary of the method: as §2

Sis0455 N138G [15] = experiment: cA4 cleavage activity assay, LC ESI-MS, Sis0455 N138G; assay type: biochemical, Sulfolobus islandicus; conditions: 40 μM cA4, 2 μM enzyme, 70°C, one hour
Summary of the method: as §2

Sis0455 Q130G/Y133G [16] = experiment: cA4 cleavage activity assay, LC ESI-MS, Sis0455 Q130G/Y133G; assay type: biochemical, Sulfolobus islandicus; conditions: 40 μM cA4, 2 μM enzyme, 70°C, one hour
Summary of the method: as §2

Sis0455-E41G/R134G = experiment: cA4 cleavage activity assay, LC ESI-MS, Sis0455-E41G/R134G; assay type: biochemical, Sulfolobus islandicus; conditions: 40 μM cA4, 2 μM enzyme, 70°C, one hour
Summary of the method: as §2

SisCsx1 [17] = conditions: cited from earlier work
Sso2081 = Sso2081 versus Sso1393; cited from earlier work

**Q.** What does the source list for Cyclic tetraadenylate [cA4]?
**A.** Kd (Sis0455 [1]; ITC, 25°C, wild type Sis0455): 2.2 nM and 2 nM; higher affinity for cA4 of Sis0455 than Sis0811 (Sis0455 [1]; Sis0455 versus Sis0811 (ref 37)): 5 fold; Kd (Sis0455-S11G; ITC, 25°C, S11G variant): 19.5 nM; decrease in the binding affinity (Sis0455-S11G; S11G variant versus wild type Sis0455): ~10 fold; Kd (Sis0455-K106G [2]): 4100 nM; cA4 binding (Sis0455-R105G [3]): abolished cA4 binding; cA4 binding (Sis0455 D75G): abolished cA4 binding; Kd (Sis0455 T10G [4]): 35.3 nM; Kd (Sis0455 E17G/T37G): 3.5 nM; Kd (Sis0455 N138G [5]): 10.5 nM; Kd (Sis0455 E41G/R134G): 1.9 nM; Kd (Sis0455 Q130G/Y133G [6]): 2600 nM; affinity higher than that of SisCsx1 (Sis0811 [7]): 2 fold; affinity for cA4 lower than Sis0455 (SisCsx1 [8]): 10 fold; time to fully degrade cA4 producing 100% P1 product (Sis0455 [9]): 50 min; time to cleave the second phosphodiester bond converting all the linear product in the P1 dinucleotide (Sis0811 [10]; Sis0811): 30 min; time to fully degrade cA4 producing 100% P1 product (Sis0811 [10]; Sis0811): 50 min; time to convert almost 100% of the cyclic molecule in the P3 linear product (Sis0811 [10]; Sis0811, first phosphodiester): 20 min; cA4 cleavage activity (Sis0455-K106G [11]): abolished the cleavage activity; cA4 cleavage activity (Sis0455-R105G [12]): abrogated the nuclease activity; cA4 cleavage activity (Sis0455 T10G [13]): did not affect catalysis; cA4 cleavage activity [14]: did not affect catalysis; cA4 cleavage activity (Sis0455 N138G [15]): did not affect catalysis; cA4 cleavage activity (Sis0455 Q130G/Y133G [16]): did not affect catalysis; cA4 cleavage activity (Sis0455-E41G/R134G): showed cA4 as major specie; Kd (SisCsx1 [17]): 20 nM; cA4 processing faster than Sso1393 (Sso2081): 10 fold
